Data set [1] relates to NCI-H460. As to the kind of experiment: Antiproliferative activity against human NCI-H460 cells assessed as tumor growth inhibition after 48 hrs by sulforhodamine B assay. Conditions: NCI-H460, 48 h. The format is functional. The essentials: (§1)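 Tumor cells grown in RPMI 1640 with 5% fetal bovine serum, with penicillin/streptomycin in experimental cultures. Exposed in 96-well plates to samples in DMSO/RPMI at 0.25, 2.5, 25 and 250 µg/mL, 37 °C, 5% CO2, 48 h. Fixed with 50% trichloroacetic acid before (T0) and after treatment, protein stained with sulforhodamine B and read at 540 nm. GI50, TGI and LC50 in µg/mL from dose-response curves by non-linear regression.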
(The SRB assay estimates cell density from bound dye.)

Data set [2] concerns MCF7. As to the kind of experiment: Antiproliferative activity against human MCF7 cells after 48 hrs by sulforhodamine B assay. The format is functional. The conditions noted are these: MCF7, 48 h. The essentials: as §1
The test system of data set [3] is U-251. As to the kind of experiment: Cytotoxicity against human U251 cells. Type of data set: cell-based.
Data set [4] concerns NCI/ADR-RES. Description: Antiproliferative activity against human NCI/ADR-RES cells after 48 hrs by sulforhodamine B assay. The format is functional. The essentials:
as §1

For data set [5], the system named is Vero. Description: Cytotoxicity against african green monkey Vero cells after 48 hrs by sulforhodamine B assay. Conditions: chlorocebus sabaeus. Type of data set: cell-based.
In data set [6] the test system is 786-0. As to the kind of experiment: Antiproliferative activity against human 786-0 cells after 48 hrs by sulforhodamine B assay. Type of data set: functional. The conditions noted are these: 786-0, 48 h. The essentials: as §1
Data set [7] in a line: Antiproliferative activity against human PC3 cells assessed as tumor growth inhibition after 48 hrs by sulforhodamine B assay. The format is functional. The conditions noted are these: PC-3, 48 h. The essentials: as §1
Data set [8] concerns MCF7. As to the kind of experiment: Antiproliferative activity against human MCF7 cells assessed as tumor growth inhibition after 48 hrs by sulforhodamine B assay. The format is functional. Conditions: MCF7, 48 h. The essentials: as §1
In data set [9] the test system is U-251. Description: Antiproliferative activity against human U251 cells assessed as tumor growth inhibition after 48 hrs by sulforhodamine B assay. Type of data set: functional. Conditions: U-251, 48 h. The essentials:
as §1

In data set [10] the test system is U-251. Description: Antiproliferative activity against human U251 cells after 48 hrs by sulforhodamine B assay. The format is functional. The conditions noted are these: U-251, 48 h. The essentials:
as §1

A short description of data set [11]: Antiproliferative activity against human PC3 cells after 48 hrs by sulforhodamine B assay. Type of data set: functional. The conditions noted are these: PC-3, 48 h. The essentials: as §1
Data set [12] has as its system NCI-H460. As to the kind of experiment: Antiproliferative activity against human NCI-H460 cells after 48 hrs by sulforhodamine B assay. The conditions noted are these: NCI-H460, 48 h. Type of data set: functional. The essentials: as §1
Data set [13] in a line: Antiproliferative activity against human OVCAR3 cells assessed as tumor growth inhibition after 48 hrs by sulforhodamine B assay. Type of data set: functional. The conditions noted are these: OVCAR-3, 48 h. The essentials:
as §1

The test system of data set [14] is Vero. Description: Cytotoxicity against african green monkey Vero cells assessed as tumor growth inhibition after 48 hrs by sulforhodamine B assay. Conditions: chlorocebus sabaeus. Type of data set: cell-based. The essentials: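 Non-tumor lines (human HaCaT keratinocytes; Vero) in RPMI 1640 with 5% FBS, with penicillin/streptomycin added to experimental cultures. 48 h exposure at 0.25–250 µg/mL (DMSO/RPMI), 37 °C, 5% CO2. TCA fixation at time zero and at end, sulforhodamine B protein stain, absorbance 540 nm. TGI (total growth inhibition) from non-linear regression of the dose-response curve.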

The nature of data set [15]: Antiproliferative activity against human OVCAR3 cells after 48 hrs by sulforhodamine B assay. Type of data set: functional. The conditions noted are these: OVCAR-3, 48 h. The essentials:
as §1

In data set [16] the test system is 786-0. As to the kind of experiment: Antiproliferative activity against human 786-0 cells assessed as tumor growth inhibition after 48 hrs by sulforhodamine B assay. Type of data set: functional. The conditions noted are these: 786-0, 48 h. The essentials: as §1
For data set [17], the system named is NCI/ADR-RES. As to the kind of experiment: Antiproliferative activity against human NCI/ADR-RES cells assessed as tumor growth inhibition after 48 hrs by sulforhodamine B assay. Type of data set: functional. The essentials: as §1

By TGI is commonly meant the concentration at which net growth stops. As usually defined, the GI50 is the concentration giving 50% growth inhibition. The LC50 is the concentration lethal to half of the exposed cells or organisms.

Molecules are shown by their SMILES. In brackets after ≈: the same amount, converted by molar mass. Some results are limits rather than exact numbers.

With `CCCCCCCC/C=C\CCCCCCCC(=O)N1CCCC1`, the TGI in the data set with NCI-H460 [1] was 153 mg/L (≈ 456 µM); in data set [7], 21.9 mg/L (≈ 65.3 µM); in the data set on MCF7 [8], greater than 250 mg/L; in the data set on U-251 [9], 5.8 mg/L (≈ 17.3 µM); in data set [13] it was 14 mg/L (≈ 41.7 µM); with Vero [14], 10.6 mg/L (≈ 31.6 µM). The figures for the TGI in the data set with 786-0 [16] and in the data set on NCI/ADR-RES [17] were 23.3 mg/L (≈ 69.4 µM) and 5.6 mg/L (≈ 16.7 µM), respectively. For the same compound, the GI50 was determined as 5.2 mg/L (≈ 15.5 µM) with MCF7 [2]; 0.2 mg/L (≈ 0.596 µM) with NCI/ADR-RES [4]; 5.2 mg/L (≈ 15.5 µM) with 786-0 [6]; 3.8 mg/L (≈ 11.3 µM) in the data set with U-251 [10]; 13 mg/L (≈ 38.7 µM) in data set [11]; 45.6 mg/L (≈ 136 µM) in the data set with NCI-H460 [12]. In addition, it took 11.5 mg/L (≈ 34.3 µM) to inhibit growth in [15] by half (GI50). The LC50 in the data set with U-251 [3] is 14.2 mg/L (≈ 42.3 µM); in the data set on Vero [5], 3.9 mg/L (≈ 11.6 µM).

Source of the values: ChEMBL document CHEMBL3392966, “Antiproliferative activity of synthetic fatty acid amides from renewable resources” (Bioorg Med Chem, 2015).
